Reference: ChEMBL document CHEMBL4689842, “EUbOPEN Chemogenomics Library wave 1” (2021)
Where “and” joins values, the source holds several entries; their conditions need not be identical. Equal values may be shown once.

System: Fibroblast
Assay: Multiplex assay against human fibroblast
Format: toxicity, cell-based
Summary of the method: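 At seeding, live cells were stained with Hoechst33342, BioTracker Green Microtubule Cytoskeleton Dye, MitoTracker Red and Annexin V Alexa Fluor 680. After compound addition they were imaged on a CQ1 microscope at 37°C and 5% CO2, and CellPathfinder machine-learning gating sorted them into Hoechst high-intensity objects or normal cells, with normal cells further split into healthy, pyknosed or fragmented nuclei and pyknosed cells into mitotic or apoptotic. Tubulin, mitochondrial-mass and membrane-permeability phenotypes are given as per cents of cells with healthy nuclei.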

[1] = 12 h, 1 µM, compound concentration 1 uM, replicate 1
[2] = 12 h, 1 µM, compound concentration 1 uM, replicate 2
[3] = 12 h, 10 µM, compound concentration 10 uM, replicate 1
[4] = 12 h, 10 µM, compound concentration 10 uM, replicate 2
[5] = 24 h, 1 µM, compound concentration 1 uM, replicate 1
[6] = 24 h, 1 µM, compound concentration 1 uM, replicate 2
[7] = 24 h, 10 µM, compound concentration 10 uM, replicate 1
[8] = 24 h, 10 µM, compound concentration 10 uM, replicate 2

## C=CC(=O)Nc1cccc(Oc2nc(Nc3ccc(N4CCN(C)CC4)cc3OC)ncc2Cl)c1
[1]
  Population Fragmented Nuclei (%): 28%
  Population Healthy Nuclei (%): 65%
  Population Hoechst High Intensity Objects (%): 24%
  Population Mitochondria Different-Phenotype (%): 14%
  Population Normal (%): 75%
  Population Pyknosed Nuclei (%): 6%
  Population Tubulin-Different-Phenotype (%): 45%
  Total Cell Count: 324
[2]
  Population Apoptotic (%): 60%
  Population Fragmented Nuclei (%): 44%
  Population Healthy Nuclei (%): 48%
  Population Hoechst High Intensity Objects (%): 23%
  Population Membrane Permeable-Phenotype (%): 5%
  Population Mitochondria Different-Phenotype (%): 26%
  Population Mitotic Cells (%): 40%
  Population Normal (%): 76%
  Population Pyknosed Nuclei (%): 7%
  Population Tubulin-Different-Phenotype (%): 64%
  Total Cell Count: 92
[3]
  Population Apoptotic (%): 62%
  Population Fragmented Nuclei (%): 39%
  Population Healthy Nuclei (%): 42%
  Population Hoechst High Intensity Objects (%): 15%
  Population Membrane Permeable-Phenotype (%): 7%
  Population Mitochondria Different-Phenotype (%): 2%
  Population Mitotic Cells (%): 37%
  Population Normal (%): 84%
  Population Pyknosed Nuclei (%): 18%
  Population Tubulin-Different-Phenotype (%): 10%
  Total Cell Count: 237
[4]
  Population Apoptotic (%): 20%
  Population Fragmented Nuclei (%): 57%
  Population Healthy Nuclei (%): 34%
  Population Hoechst High Intensity Objects (%): 36%
  Population Membrane Permeable-Phenotype (%): 18%
  Population Mitochondria Different-Phenotype (%): 4%
  Population Mitotic Cells (%): 80%
  Population Normal (%): 64%
  Population Pyknosed Nuclei (%): 7%
  Population Tubulin-Different-Phenotype (%): 18%
  Total Cell Count: 100
[5]
  Population Apoptotic (%): 61%
  Population Fragmented Nuclei (%): 29%
  Population Healthy Nuclei (%): 60%
  Population Hoechst High Intensity Objects (%): 47%
  Population Membrane Permeable-Phenotype (%): 1%
  Population Mitochondria Different-Phenotype (%): 26%
  Population Mitotic Cells (%): 38%
  Population Normal (%): 52%
  Population Pyknosed Nuclei (%): 9%
  Population Tubulin-Different-Phenotype (%): 38%
  Total Cell Count: 265
[6]
  Population Apoptotic (%): 66%
  Population Fragmented Nuclei (%): 31%
  Population Healthy Nuclei (%): 56%
  Population Hoechst High Intensity Objects (%): 37%
  Population Membrane Permeable-Phenotype (%): 7%
  Population Mitochondria Different-Phenotype (%): 48%
  Population Mitotic Cells (%): 33%
  Population Normal (%): 62%
  Population Pyknosed Nuclei (%): 12%
  Population Tubulin-Different-Phenotype (%): 70%
  Total Cell Count: 77
[7]
  Population Apoptotic (%): 70%
  Population Fragmented Nuclei (%): 33%
  Population Healthy Nuclei (%): 50%
  Population Hoechst High Intensity Objects (%): 19%
  Population Membrane Permeable-Phenotype (%): 3%
  Population Mitochondria Different-Phenotype (%): 4%
  Population Mitotic Cells (%): 30%
  Population Normal (%): 80%
  Population Pyknosed Nuclei (%): 16%
  Population Tubulin-Different-Phenotype (%): 10%
  Total Cell Count: 231
[8]
  Population Apoptotic (%): 0%
  Population Fragmented Nuclei (%): 61%
  Population Healthy Nuclei (%): 35%
  Population Hoechst High Intensity Objects (%): 29%
  Population Membrane Permeable-Phenotype (%): 4%
  Population Mitochondria Different-Phenotype (%): 9%
  Population Mitotic Cells (%): 100%
  Population Normal (%): 70%
  Population Pyknosed Nuclei (%): 3%
  Population Tubulin-Different-Phenotype (%): 14%
  Total Cell Count: 85

## Cc1nc(N2CC[C@H](O)C2)ncc1-c1cc(C(F)(F)F)cc2[nH]ncc12
[1]
  Population Apoptotic (%): 70%
  Population Fragmented Nuclei (%): 32%
  Population Healthy Nuclei (%): 49%
  Population Hoechst High Intensity Objects (%): 12%
  Population Membrane Permeable-Phenotype (%): 10%
  Population Mitochondria Different-Phenotype (%): 6%
  Population Mitotic Cells (%): 29%
  Population Normal (%): 87%
  Population Pyknosed Nuclei (%): 18%
  Population Tubulin-Different-Phenotype (%): 7%
  Total Cell Count: 193
[2]
  Population Apoptotic (%): 20%
  Population Fragmented Nuclei (%): 42%
  Population Healthy Nuclei (%): 33%
  Population Hoechst High Intensity Objects (%): 40%
  Population Membrane Permeable-Phenotype (%): 28%
  Population Mitochondria Different-Phenotype (%): 28%
  Population Mitotic Cells (%): 80%
  Population Normal (%): 60%
  Population Pyknosed Nuclei (%): 23%
  Population Tubulin-Different-Phenotype (%): 50%
  Total Cell Count: 70
[3]
  Population Apoptotic (%): 66%
  Population Fragmented Nuclei (%): 24%
  Population Healthy Nuclei (%): 61%
  Population Hoechst High Intensity Objects (%): 15%
  Population Membrane Permeable-Phenotype (%): 3%
  Population Mitochondria Different-Phenotype (%): 7%
  Population Mitotic Cells (%): 33%
  Population Normal (%): 84%
  Population Pyknosed Nuclei (%): 14%
  Population Tubulin-Different-Phenotype (%): 4%
  Total Cell Count: 218
[4]
  Population Apoptotic (%): 50%
  Population Fragmented Nuclei (%): 68%
  Population Healthy Nuclei (%): 21%
  Population Hoechst High Intensity Objects (%): 22%
  Population Membrane Permeable-Phenotype (%): 15%
  Population Mitochondria Different-Phenotype (%): 15%
  Population Mitotic Cells (%): 50%
  Population Normal (%): 77%
  Population Pyknosed Nuclei (%): 9%
  Population Tubulin-Different-Phenotype (%): 15%
  Total Cell Count: 79
[5]
  Population Apoptotic (%): 48%
  Population Fragmented Nuclei (%): 29%
  Population Healthy Nuclei (%): 47%
  Population Hoechst High Intensity Objects (%): 12%
  Population Membrane Permeable-Phenotype (%): 9%
  Population Mitochondria Different-Phenotype (%): 9%
  Population Mitotic Cells (%): 51%
  Population Normal (%): 87%
  Population Pyknosed Nuclei (%): 22%
  Population Tubulin-Different-Phenotype (%): 12%
  Total Cell Count: 183
[6]
  Population Apoptotic (%): 60%
  Population Fragmented Nuclei (%): 45%
  Population Healthy Nuclei (%): 30%
  Population Hoechst High Intensity Objects (%): 35%
  Population Membrane Permeable-Phenotype (%): 30%
  Population Mitochondria Different-Phenotype (%): 7%
  Population Mitotic Cells (%): 40%
  Population Normal (%): 64%
  Population Pyknosed Nuclei (%): 23%
  Population Tubulin-Different-Phenotype (%): 23%
  Total Cell Count: 65
[7]
  Population Apoptotic (%): 65%
  Population Fragmented Nuclei (%): 22%
  Population Healthy Nuclei (%): 63%
  Population Hoechst High Intensity Objects (%): 15%
  Population Membrane Permeable-Phenotype (%): 7%
  Population Mitochondria Different-Phenotype (%): 3%
  Population Mitotic Cells (%): 34%
  Population Normal (%): 84%
  Population Pyknosed Nuclei (%): 14%
  Population Tubulin-Different-Phenotype (%): 3%
  Total Cell Count: 239
[8]
  Population Apoptotic (%): 83%
  Population Fragmented Nuclei (%): 67%
  Population Healthy Nuclei (%): 22%
  Population Hoechst High Intensity Objects (%): 24%
  Population Membrane Permeable-Phenotype (%): 38%
  Population Mitochondria Different-Phenotype (%): 30%
  Population Mitotic Cells (%): 16%
  Population Normal (%): 75%
  Population Pyknosed Nuclei (%): 10%
  Population Tubulin-Different-Phenotype (%): 46%
  Total Cell Count: 77

## CN(c1ccccc1CNc1nc(Nc2ccc3c(c2)CC(=O)N3)ncc1C(F)(F)F)S(C)(=O)=O
[3]
  Population Apoptotic (%): 77% and 66%
  Population Fragmented Nuclei (%): 25% and 30%
  Population Healthy Nuclei (%): 60% and 55%
  Population Hoechst High Intensity Objects (%): 16% and 14%
  Population Mitotic Cells (%): 22% and 33%
  Population Normal (%): 83% and 85%
  Population Pyknosed Nuclei (%): 13% and 14%
  Total Cell Count: 189 and 148
[4]
  Population Fragmented Nuclei (%): 56% and 49%
  Population Healthy Nuclei (%): 38% and 25%
  Population Hoechst High Intensity Objects (%): 39% and 31%
  Population Mitochondria Different-Phenotype (%): 5% and 14%
  Population Mitotic Cells (%): 100% and 64%
  Population Normal (%): 60% and 68%
  Total Cell Count: 83 and 80
[7]
  Population Apoptotic (%): 70% and 91%
  Population Fragmented Nuclei (%): 26% and 36%
  Population Healthy Nuclei (%): 55% and 54%
  Population Hoechst High Intensity Objects (%): 14% and 18%
  Population Membrane Permeable-Phenotype (%): 11%
  Population Normal (%): 85% and 81%
  Population Pyknosed Nuclei (%): 18% and 9%
  Total Cell Count: 176 and 163
[8]
  Population Fragmented Nuclei (%): 43% and 49%
  Population Healthy Nuclei (%): 47% and 28%
  Population Hoechst High Intensity Objects (%): 36% and 30%
  Population Membrane Permeable-Phenotype (%): 18% and 20%
  Population Mitochondria Different-Phenotype (%): 13% and 26%
  Population Normal (%): 63% and 69%
  Population Pyknosed Nuclei (%): 8% and 22%
  Total Cell Count: 73 and 76
